From publication PMC4894453 (Scientific Reports, 2014)
In brackets after ≈: the same amount, converted by molar mass.

How the values were obtained:
[1] = system: S. aureus Newman; experiment: Membrane potential by flow cytometry with DiOC2; type: cell-based, Staphylococcus aureus; conditions: up to 100 μM, DiOC2(3)
How it was run: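 Exponential-phase S. aureus Newman (OD600 ≈ 0.3, Mueller-Hinton II broth) treated with test compound at 100, 10 or 1 μM for 30 min at 37°C. Cells stained 5 min with 30 μM DiOC2(3) and run on flow cytometry (10,000 events, 488 nm excitation, green and red emission). Red/green fluorescence ratio histograms compared. CCCP was the positive control; at least two independent samples.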

[2] = system: methicillin-resistant Staphylococcus aureus N315; experiment: MIC, microbroth dilution, MRSA; type: cell-based; conditions: Staphylococcus aureus, MRSA, read-out: MIC against Gram-positive bacteria, MRSA
How it was run: (§1)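 CLSI microbroth dilution in Mueller-Hinton broth. Test compound at final 200–0.1 μg/ml, diluted from 10 mg/ml DMSO stocks. Plates incubated 18–20 h. MIC is the lowest concentration preventing visible growth.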

[3] = system: Streptococcus pyogenes ATCC 700294; experiment: MIC, microbroth dilution, Streptococcus pyogenes; type: cell-based; conditions: Streptococcus pyogenes, ATCC700294, read-out: MIC against Gram-positive bacteria, SP
[4] = system: Bacillus anthracis sterne; experiment: microbe, parasite or virus in culture; type: cell-based; conditions: Bacillus anthracis, read-out: MIC against Gram-positive bacteria, BA
[5] = system: Streptococcus pneumoniae R6; experiment: MIC, microbroth dilution, Streptococcus pneumoniae; type: cell-based; conditions: Streptococcus pneumoniae, R6, read-out: MIC against Gram-positive bacteria, SPn
How it was run: as §1

[6] = system: panel of clinical relevant Gram-positive pathogens; experiment: MIC, statements over the Gram-positive panel; type: cell-based; conditions: read-out: MIC over the Gram-positive panel
[7] = system: Vero cells (kidney epithelial cells; ATCC CCL-81); experiment: Cytotoxicity, CellTiter-Glo viability; type: cell-based; conditions: Cytotox IC50/MIC against methicillin-susceptible S. aureus Newman
How it was run: (§2)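 Vero kidney epithelial cells exposed 72 h to test compound (final 200–0.1 μg/ml in DMEM; diluted from 10 mg/ml DMSO stocks). Viability read by CellTiter-Glo luminescence. IC50 is the concentration giving 50% viability loss, from curve fitting. Selectivity index is the cytotoxic IC50 divided by the MIC against S. aureus Newman.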

[8] = Cytotoxicity, CellTiter-Glo viability; type: cell-based; conditions: African green monkey, Vero cells (kidney epithelial cells; ATCC CCL-81)
How it was run: as §2

[9] = system: Bacillus subtilis ATCC 23857; experiment: MIC, microbroth dilution, Bacillus subtilis; type: cell-based; conditions: Bacillus subtilis, ATCC23857, read-out: MIC against Gram-positive bacteria, BS
How it was run: as §1

[10] = system: Enterococcus faecalis ATCC 33186; experiment: MIC, microbroth dilution, Enterococcus faecalis; type: cell-based; conditions: Enterococcus faecalis, ATCC33186, read-out: MIC against Gram-positive bacteria, EF

CC(=O)C1=C(O)C(CC(C)C)NC1=O (stereo not shown) [Compound 2, 3-acetyl-4-hydroxy-5-isobutyl-1H-pyrrol-2(5H)-one]
effect on the membrane potential [1]: failed to affect the membrane potential
MIC [2]: > 200 µg/mL
MIC [3]: > 200 µg/mL
MIC [4]: > 200 µg/mL
MIC [5]: > 200 µg/mL
MIC [6]: > 200 µg/mL
Selectivity index [7]: 1
IC50 at 72 h [8]: 217 µg/mL (≈ 1100 µM)
MIC [9]: > 200 µg/mL
MIC [10]: > 200 µg/mL
